NR2E3 ag-1 = activates human photoreceptor nuclear receptor NR2E3; Q9Y5X4; GST-NR2E3/biotin-RetCOR TR-FRET, 1536-well; inhibition of corepressor binding, % at 4.78 µM; 320,000 tested, 0.12% active; AID 2300;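 active = percent inhibition above the cutoff of mean plus 3 SD of all tested compounds, set per screening campaign, cut at about 20% in these data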
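Material: NR2E3–RetCOR corepressor complex / Amount: 1.35 nM GST-NR2E3 / Medium: Tris pH 7.5 / Compound: single nominal compound dose of 4.8 µM / Incubation: 5 h at 4 °C / Technique: TR-FRET, Eu(K)-anti-GST donor, streptavidin-D2 acceptor, ex 340, em 617/671 nm / Read-out basis: percent loss of FRET ratio relative to control wells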
NR2E3 ag-2 = human photoreceptor-specific nuclear receptor agonism. inhibition of corepressor binding, % at 3.98 µM. Q9Y5X4. 360,000 tested, 0.35% active. CHO-S Gal4-NCOR/VP16-NR2E3 two-hybrid, luciferase;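 active = inhibition above the mean of all tested compounds plus 3 SD, cut at about 70% in these data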;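 also: higher means lower luciferase signal from less NR2E3 corepressor binding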
PG9 binder = binds the HIV-1 gp120 antibody PG9; TR-FRET gp120-PG9 antibody binding; inhibition, % at 6.7 µM; 360,000 tested, 0.43% active; AID 624416; in the data active = inhibition above about 8.5%
Rev-erbA mod = modulators of human Rev-erb alpha DNA binding. Rev-erbα–FITC-DNA binding, fluorescence polarization, 90 min. activity, % at 10 µM. 370,000 tested, 0.79% active. AID 1259318;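 active = activity above about 14%, limit read from the data; passing the limit was not always enough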
Target sequence (P20393 whole entry, looked up): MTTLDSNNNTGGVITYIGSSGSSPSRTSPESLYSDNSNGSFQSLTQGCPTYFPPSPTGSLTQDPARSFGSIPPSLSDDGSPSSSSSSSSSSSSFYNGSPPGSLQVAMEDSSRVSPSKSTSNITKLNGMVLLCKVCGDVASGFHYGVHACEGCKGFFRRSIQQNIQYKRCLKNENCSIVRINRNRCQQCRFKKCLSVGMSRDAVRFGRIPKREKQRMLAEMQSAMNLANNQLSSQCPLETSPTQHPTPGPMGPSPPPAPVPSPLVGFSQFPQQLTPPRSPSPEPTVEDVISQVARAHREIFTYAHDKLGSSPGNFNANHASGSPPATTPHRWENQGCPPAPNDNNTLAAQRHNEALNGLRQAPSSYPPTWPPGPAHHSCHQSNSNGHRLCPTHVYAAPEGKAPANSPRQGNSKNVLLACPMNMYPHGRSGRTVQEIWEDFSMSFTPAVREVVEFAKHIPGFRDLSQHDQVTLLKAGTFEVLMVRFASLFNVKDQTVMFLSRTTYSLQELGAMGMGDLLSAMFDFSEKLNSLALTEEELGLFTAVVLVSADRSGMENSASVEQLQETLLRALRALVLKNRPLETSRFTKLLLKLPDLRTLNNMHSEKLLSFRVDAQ
GalR3 antag = human GalR3 antagonism; O60755; HEK293 GalR3-CNG cAMP membrane potential fluorescence; galR3 body fused to GalR1 C-terminus; inhibition, % at 3 µM; 360,000 tested, 0.44% active; AID 651719;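 active = inhibition above the screen-wide average plus 3 SD, cut at about 13% in these data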;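 also: forskolin and galanin both at EC90 stimulate the cells; cAMP rise reported by CNG channel membrane potential dye signal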
NR2E3 ag confirm = NR2E3 agonism confirmed in two-hybrid assay; shares compounds with NR2E3 ag-2; CHO-S mammalian two-hybrid NR2E3-NCOR, luciferase luminescence; inhibition, % at 3.98 µM; 2,300 tested, 51% active;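 active = average inhibition above a cutoff equal to the mean inhibition of all tested compounds plus one SD, cut at about 70% in these data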
GAL4-VP16 luc = GAL4-VP16 reporter inhibition in NR2E3 agonist counterscreen. shares compounds with NR2E3 ag-2. CHO-S GAL4-VP16 luciferase reporter, luminescence. inhibition, % at 3.98 µM. 2,300 tested, 29% active. AID 624379;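 active = mean inhibition above a cutoff equal to the average over all tested compounds plus one standard deviation, cut at about 70% in these data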;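 also: luciferase from a UAS reporter driven by GAL4-VP16 transactivation; higher means less reporter light so more repression of VP16 activity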
PG9 bind confirm = PG9 antibody binding, confirmed; shares compounds with PG9 binder; TR-FRET PG9 antibody binding, biochemical; inhibition, % at 6.7 µM; 1,500 tested, 90% active; AID 651571; in the data active = inhibition above about 9%
PGV04 counter = PGV04 control antibody binding, counter-screen; shares compounds with PG9 binder; TR-FRET PGV04 antibody-gp120 binding, biochemical; inhibition, % at 6.7 µM; 1,500 tested, 95% active; AID 651604; in the data active = inhibition above about 9.5%
PG9 bind DR = PG9 antibody binding, dose response; shares compounds with PG9 binder; TR-FRET PG9 antibody-gp120 binding inhibition; IC50, µM; 95 tested, under 10 active; in the data active = IC50 below about 10 µM
PGV04 binding DR = counter-screen for PG9 binders: binding to control antibody PGV04 | TR-FRET binding to control antibody PGV04 | AID 651937 | IC50, µM | 95 tested, 20% active | shares compounds with PG9 binder
PG126 binding DR = PG126 binding, dose response counter-screen | shares compounds with PG9 binder | TR-FRET binding to antibody PG126, counterscreen | IC50, µM | 95 tested, 20% active | AID 651939
NR1D1 mod conf = Rev-erb alpha (human) modulation, hit confirmation; AID 1259319; shares compounds with Rev-erbA mod; activation, % at 25 µM; 3,000 tested, 61% active; Rev-erb alpha FITC-DNA binding, fluorescence polarization, 90 min;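 active = activation at or above a set limit, or at least 3 SD above the negative control mean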
RORg counter = counter-screen for Rev-erb alpha modulators: RORgamma DNA binding | IC50, µM | shares compounds with Rev-erbA mod | purified RORgamma protein-FITC-DNA binding, fluorescence polarization | 910 tested, 8% active;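 active = Compounds whose fitted half-maximal concentration for disrupting protein-DNA binding is below 10 micromolar; the record names Rev-erb in its text, so the target is in doubt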
Each line names hits and unclear results; the compound was inactive in the other large screens (follow-up assays come after a bar, where shown). In the library only some 1.8% were active in any assay of this set; here they are far more common. Rule as the data show it, unless noted: active = IC50 below about 9 µM; inactive = the rest.

O=C(CSc1nnc(-c2ccccn2)n1-c1ccccc1)c1ccc(F)cc1	none (no result: NR2E3 ag-1, NR2E3 ag-2, PG9 binder, GalR3 antag)
C=CC(=O)N1C/C(=C/c2ccc(F)cc2)C(=O)/C(=C\c2ccc(F)cc2)C1	none (no result: NR2E3 ag-1) | NR2E3 ag confirm inactive | GAL4-VP16 luc inactive
C[C@H]1[C@@H](OC(=O)NCc2ccccc2)CC[C@@]23CCCN2C(=O)CCC[C@@H]13	none (no result: NR2E3 ag-1, NR2E3 ag-2, PG9 binder, GalR3 antag)
COc1ccc(Nc2nc(C)nc3c2oc2ccccc23)c(OC)c1	PG9 binder 13 | PG9 bind confirm 15 | PGV04 counter 22
Cc1ccc(-n2nc3c(=S)[nH]nc(C)c3c2C)cc1	PG9 binder 45 | PG9 bind confirm 28 | PGV04 counter 25 | PG9 bind DR inactive | PGV04 binding DR inactive | PG126 binding DR inactive
O=C(CCCCCN1C(=O)C2C3C=CC(C3)C2C1=O)N1CCN(c2ncccn2)CC1 (centres undefined)	none (no result: NR2E3 ag-1, NR2E3 ag-2, PG9 binder, GalR3 antag)
CCCCNC(=O)Cc1c(OC)ccc2cc(Br)ccc12	PG9 binder 8.6 | PG9 bind confirm 17 | PGV04 counter 21
CCCCNC(=O)C[C@H]1C[C@@]2(C(=O)OC)C(=C[C@H](C(C)C)O[C@@H]2C2CC2)N(Cc2ccc3c(c2)OCO3)C1=O	none (no result: NR2E3 ag-1, NR2E3 ag-2, PG9 binder, GalR3 antag)
COc1ccc2[nH]c(C(=O)Nc3ccc(F)cc3Br)cc2c1	PG9 binder 16.0, Rev-erbA mod 68.5 | PG9 bind confirm 22.5 | PGV04 counter 64.8 | NR1D1 mod conf 79.0 | RORg counter inactive
CN1CCCN(C(=O)CN2C(=O)CC(C)(C)S(=O)(=O)c3ccccc32)CC1	none (no result: NR2E3 ag-1, NR2E3 ag-2, PG9 binder, GalR3 antag)
CCn1c(=NC(=O)c2ccc(N3C(=O)CCC3=O)cc2)sc2c(OC)ccc(OC)c21	PG9 binder 15.9, Rev-erbA mod 81.8 (no result: GalR3 antag) | PG9 bind confirm 30.6 | PGV04 counter 55.5 | NR1D1 mod conf 95.7 | RORg counter inactive
CC(C)c1ccc(-c2cc(C(=O)N3CCOCC3)c3cc(Br)ccc3n2)cc1	PG9 binder 16.8, Rev-erbA mod 63.1 | PG9 bind confirm 29.8 | PGV04 counter 35.7 | NR1D1 mod conf 28.1
CC(C)C[C@H]1COc2cccc(F)c2S(=O)(=O)N1Cc1cn(Cc2ccco2)nn1	none (no result: NR2E3 ag-1, NR2E3 ag-2, PG9 binder, GalR3 antag)
O=C(Nc1ccc(F)cc1)c1cc2cc(Cl)ccc2[nH]1	PG9 binder 11.0, Rev-erbA mod 43.3 | PG9 bind confirm 12.7 | PGV04 counter 21.2 | NR1D1 mod conf inactive
Clc1cccc(Cl)c1CON/C=N/c1ncnc2sccc12	none | NR2E3 ag confirm inactive | GAL4-VP16 luc inactive
CCC[C@H]1[C@@H](NC(=O)C2CCC2)CC[C@@]23CCCN2C(=O)CCC[C@@H]13	none (no result: NR2E3 ag-1, NR2E3 ag-2, PG9 binder, GalR3 antag)
Cc1ccc(Cn2c(C3CCCN3c3nc(-c4cc(Cl)c(N)c(Cl)c4)cs3)nc3cc(Cl)c(Cl)cc32)cc1 (centres undefined)	PG9 binder 9.7 | PG9 bind confirm 14 | PGV04 counter 22
O=C1NC[C@@H](c2ccccc2)OC(=O)[C@H](Cc2ccc(F)cc2)C/C=C\C[C@H]1CC(=O)N(CCO)Cc1ccccc1	none (no result: NR2E3 ag-1)
COc1ccccc1C(=O)N(CCC1CCCN1C)c1nc2ccccc2s1 (centres undefined)	none | NR2E3 ag confirm inactive | GAL4-VP16 luc inactive
O=C1C(=O)N(CCCn2ccnc2)C(c2cccc(Br)c2)/C1=C(\O)c1ccc2c(c1)OCCO2 (centres undefined)	PG9 binder 27 | PG9 bind confirm 45 | PGV04 counter 40 | PG9 bind DR inactive | PGV04 binding DR 5.4 | PG126 binding DR 8
COc1cccc(Cn2nnc(C(=O)Nc3cc(C)ccc3OC)c2N)c1	none (no result: PG9 binder, Rev-erbA mod, GalR3 antag) | NR2E3 ag confirm inactive | GAL4-VP16 luc inactive
COc1ccc(NC(=O)c2sc3cc(C(F)(F)F)cnc3c2-c2cccs2)cc1	PG9 binder 9.6, Rev-erbA mod 112.5 | PG9 bind confirm 18.5 | PGV04 counter 70.6 | NR1D1 mod conf 72.6 | RORg counter inactive
Cc1cccc(NCc2nc3ccccc3n2Cc2ccccc2)c1	none
CCCNC(=O)c1ccc2c(=O)n3c(-c4ccc(C)cc4)csc3nc2c1	PG9 binder 24.2, Rev-erbA mod 25.9 | PG9 bind confirm 36.6 | PGV04 counter 67.9 | NR1D1 mod conf 24.2
COC(=O)[C@]12CCCCC=C1N(Cc1ccc(OC)cc1)C(=O)[C@@H]2CC(=O)NCc1ccccc1	none (no result: NR2E3 ag-1, NR2E3 ag-2, PG9 binder, GalR3 antag)
Cc1ccc(NC(=O)CSc2nc3c(cc2C#N)C(=O)CCC3)cc1S(=O)(=O)N(C)C	PG9 binder 13 | PG9 bind confirm 12 | PGV04 counter 14
COc1ccc2c(Cl)c(C(N)=O)sc2c1	PG9 binder 18 | PG9 bind confirm 26 | PGV04 counter 35
CC(=O)c1sc(C(C)(C)C)cc1NC(=O)c1ccccc1C(=O)O	PG9 binder 48 | PG9 bind confirm 57 | PGV04 counter 65
Clc1ccccc1Nc1nc(NCc2ccccc2)nc2ccsc12	PG9 binder 18, Rev-erbA mod 21 (no result: NR2E3 ag-1) | NR2E3 ag confirm inactive | GAL4-VP16 luc inactive | PG9 bind confirm 27 | PGV04 counter 36 | NR1D1 mod conf inactive
CCOC(=O)N1CCC(NC(=O)c2ccc3c(c2)N(Cc2ccc(C)cc2)CCS3)CC1	PG9 binder 22.5, Rev-erbA mod 29.9 (no result: GalR3 antag) | PG9 bind confirm 30.6 | PGV04 counter 43.7 | NR1D1 mod conf inactive
Nc1nc(-c2ccc(Cl)cc2)nnc1-c1ccc(Br)cc1	PG9 binder 13 | PG9 bind confirm 16 | PGV04 counter 58
Cc1ccc(-c2cnc(C(O)c3ccc(Cl)c(F)c3)[nH]2)cc1 (centres undefined)	none (no result: NR2E3 ag-1, PG9 binder, Rev-erbA mod, GalR3 antag) | NR2E3 ag confirm inactive | GAL4-VP16 luc inactive
COC(=O)c1ccc2nc(Nc3nc4c(F)cc(F)cc4s3)sc2c1	Rev-erbA mod 38 | NR2E3 ag confirm inactive | GAL4-VP16 luc inactive | NR1D1 mod conf 33 | RORg counter inactive
Cc1cc(NC(=O)C(=O)NCCN2CCN(C(=O)c3cccs3)CC2)ccc1Br	none
CCOc1ccc2cc(C(=O)NCc3ccccc3)c(=N)oc2c1	PG9 binder 40 | PG9 bind confirm 15 | PGV04 counter inactive | PG9 bind DR inactive | PGV04 binding DR inactive | PG126 binding DR inactive
